Results reported in ChEMBL document CHEMBL1275449, “Potent in vitro antifungal activities of naturally occurring acetylenic acids” (Antimicrob Agents Chemother, 2008).
Converted amounts (≈) assume the structure as drawn. The source made the active and inactive calls. The rule behind the calls is not given here.

Assays:
[1] = system: Trichophyton rubrum; experiment: Antifungal activity against Trichophyton rubrum ATCC 10218 by CLSI method; assay type: functional, organism-based
Procedure, shortened: (§1)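 Growth scraped from 1- to 6-week-old potato dextrose slants and filtered through Miracloth. Diluted in 5% Alamar blue-RPMI 1640 (MOPS pH 7.0) to 2.7 × 10⁴ CFU/ml. Eleven twofold dilutions in duplicate. Fluorescence at 544 nm excitation/590 nm emission read before and after 35°C, 5 days. IC50 fitted from percent growth. MIC taken as no detectable growth; MFC from clear or blue wells plated on PD agar.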

[2] = system: Trichophyton rubrum; experiment: Antifungal activity against Trichophyton rubrum ATCC MYA-4438 by CLSI method; assay type: functional, organism-based; procedure, shortened: as §1
[3] = system: Trichophyton mentagrophytes; experiment: Antifungal activity against Trichophyton mentagrophytes ATCC 9533 by CLSI method; assay type: functional, organism-based; procedure, shortened: as §1
[4] = system: Trichophyton mentagrophytes; experiment: Antifungal activity against Trichophyton mentagrophytes ATCC MYA-4439 by CLSI method; assay type: functional, organism-based; procedure, shortened: as §1
[5] = system: Cryptococcus neoformans; experiment: Antifungal activity against Cryptococcus neoformans ATCC 66031 after 72 hrs by CLSI method; assay type: functional, organism-based; conditions: ATCC 66031, 72 h
Procedure, shortened: (§2)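 SD broth replaced RPMI because growth in RPMI was poor; other CLSI conditions were kept. Inoculum was 1.5 × 10³ CFU/ml from colonies on SD agar, checked by plating. Twofold serial dilutions (11 concentrations) in 20% DMSO-saline were tested in duplicate. OD530 was read before and after incubation at 35°C for 72 h. Percent growth gave IC50; the MIC is the lowest concentration with no detectable growth.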

[6] = system: Cryptococcus neoformans; experiment: Antifungal activity against Cryptococcus neoformans ATCC 90113 after 72 hrs by CLSI method; assay type: functional, organism-based; conditions: ATCC 90113, 72 h; procedure, shortened: as §2
[7] = system: Candida tropicalis; experiment: Antifungal activity against Candida tropicalis ATCC 750 after 48 hrs by CLSI method; assay type: functional, organism-based; conditions: ATCC 750, 48 h
Procedure, shortened: (§3)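 Yeast suspensions made from 3-5 colonies off 24-72 h SD agar plates in saline. They were diluted by OD630 standard curve in RPMI 1640 (0.2% dextrose, 0.03% glutamine, 0.165 M MOPS, pH 7.0) to 1.5 × 10³ CFU/ml. Twofold dilutions (11 concentrations, 20% DMSO-saline) run in duplicate. OD530 read before and after 35°C, 48 h. Line values are top test concentrations; no-growth endpoints give MIC/MFC.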

[8] = system: Candida parapsilosis; experiment: Antifungal activity against Candida parapsilosis ATCC 22019 after 48 hrs by CLSI method; assay type: functional, organism-based; conditions: Lodderomyces parapsilosis, ATCC 22019, 48 h; procedure, shortened: as §3
[9] = system: Pichia kudriavzevii; experiment: Antifungal activity against Candida krusei ATCC 6258 after 48 hrs by CLSI method; assay type: functional, organism-based; conditions: ATCC 6258, 48 h
Procedure, shortened: (§4)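 Candida inocula came from 24–72-h SD agar colonies suspended in saline. They were diluted by OD630 standard curve into RPMI 1640 (0.2% dextrose, 0.03% glutamine, 0.165 M MOPS, pH 7.0) to 1.5 × 10³ CFU/ml. Compounds were run as 11 twofold dilutions in 20% DMSO-saline, in duplicate, at 35°C for 48 h, with OD530 read before and after. Percent growth at the top concentration, IC50, MIC, and MFC (SD agar plating) were derived.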

[10] = system: Nakaseomyces glabratus; experiment: Antifungal activity against Candida glabrata ATCC 90030 after 48 hrs by CLSI methodCandida glabrata; assay type: functional, organism-based; conditions: ATCC 90030, 48 h; procedure, shortened: as §4
[11] = system: Candida albicans; experiment: Antifungal activity against Fluconazole resistant Candida albicans clinical isolate 17 after 48 hrs by CLSI method; assay type: functional, organism-based
Procedure, shortened: (§5)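 CLSI broth microdilution. Colonies from 24–72 h SD agar suspended in saline and sized by OD630 standard curve. Inoculum 1.5 × 10³ CFU/ml (final) in RPMI 1640 (0.2% dextrose, 0.03% glutamine, 0.165 M MOPS, pH 7.0). Twofold dilutions (11 levels) from 20% DMSO-saline, in duplicate. 35°C for 48 h, OD530 read before and after. IC50 fitted from % growth. MIC: no detectable growth. MFC: subculture onto SD agar.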

[12] = system: Candida albicans; experiment: Antifungal activity against Fluconazole resistant Candida albicans clinical isolate 1 after 48 hrs by CLSI method; assay type: functional, organism-based; procedure, shortened: as §5
[13] = system: Aspergillus flavus; experiment: Antifungal activity against Aspergillus flavus ATCC 204304 at 10.8 uM after 48 hrs by CLSI method; assay type: functional, organism-based
[14] = system: Candida albicans; experiment: Antifungal activity against Candida albicans ATCC 200955 after 48 hrs by CLSI method; assay type: functional, organism-based; conditions: ATCC 200955, 48 h; procedure, shortened: as §5
[15] = system: Aspergillus niger; experiment: Antifungal activity against Aspergillus niger ATCC 16404 at 10.8 uM after 48 hrs by CLSI method; assay type: functional, organism-based
[16] = system: Candida albicans; experiment: Antifungal activity against Candida albicans ATCC 90028 after 48 hrs by CLSI method; assay type: functional, organism-based; conditions: ATCC 90028, 48 h; procedure, shortened: as §5
[17] = system: Candida albicans; experiment: Antifungal activity against Candida albicans ATCC 32354 after 48 hrs by CLSI method; assay type: functional, organism-based; conditions: ATCC 32354, 48 h; procedure, shortened: as §5
[18] = system: Candida albicans; experiment: Antifungal activity against Candida albicans ATCC 14053 after 48 hrs by CLSI method; assay type: functional, organism-based; conditions: ATCC 14053, 48 h; procedure, shortened: as §5
[19] = system: Candida albicans; experiment: Antifungal activity against Candida albicans ATCC 60193 after 48 hrs by CLSI method; assay type: functional, organism-based; conditions: ATCC 60193, 48 h; procedure, shortened: as §5
[20] = system: Aspergillus niger; experiment: Antifungal activity against Aspergillus niger ATCC 16404 after 48 h by CLSI method; conditions: ATCC 16404, 48 h
[21] = system: Aspergillus flavus; experiment: Antifungal activity against Aspergillus flavus ATCC 204304 after 48 h by CLSI method; conditions: ATCC 204304, 48 h
[22] = system: Aspergillus fumigatus; experiment: Antifungal activity against Aspergillus fumigatus ATCC 90906 after 48 h by CLSI method; conditions: ATCC 90906, 48 h
[23] = system: Aspergillus fumigatus; experiment: Antifungal activity against Aspergillus fumigatus ATCC 204305 after 48 h by CLSI method; conditions: ATCC 204305, 48 h

## C[C@@H]1[C@H](O)[C@@H](C)/C=C/C=C/C=C/C=C/C=C/C=C/C=C/[C@H](O[C@@H]2O[C@H](C)[C@@H](O)[C@H](N)[C@@H]2O)C[C@@H]2O[C@](O)(C[C@@H](O)C[C@@H](O)[C@H](O)CC[C@@H](O)C[C@@H](O)CC(=O)O[C@H]1C)C[C@H](O)[C@H]2C(=O)O [AMPHOTERICIN B]
[1]
  IC50: 600 nM
  MFC: 1.4 µM (≈ 1.29 µg/mL)
  MIC: 1.4 µM (≈ 1.29 µg/mL)
[2]
  IC50: 600 nM
  MFC: 5.4 µM (≈ 4.99 µg/mL)
  MIC: 1.4 µM (≈ 1.29 µg/mL)
[3]
  IC50: 600 nM
  MFC: 2.7 µM (≈ 2.5 µg/mL)
  MIC: 2 µM (≈ 1.85 µg/mL)
[4]
  IC50: 900 nM
  MFC: 1.4 µM (≈ 1.29 µg/mL)
  MIC: 1.4 µM (≈ 1.29 µg/mL)
[5]
  IC50: 80 nM
  MFC: 0.34 µM (≈ 0.314 µg/mL)
  MIC: 0.34 µM (≈ 0.314 µg/mL)
[6]
  IC50: 300 nM
  MFC: 0.7 µM (≈ 0.647 µg/mL)
  MIC: 0.7 µM (≈ 0.647 µg/mL)
[7]
  IC50: 300 nM
  MFC: 1.4 µM (≈ 1.29 µg/mL)
  MIC: 1 µM (≈ 0.924 µg/mL)
[8]
  IC50: 300 nM
  MFC: 5.4 µM (≈ 4.99 µg/mL)
  MIC: 2 µM (≈ 1.85 µg/mL)
[9]
  MFC: 2.7 µM (≈ 2.5 µg/mL)
  MIC: 2 µM (≈ 1.85 µg/mL)
[10]
  IC50: 400 nM
  MFC: 1.4 µM (≈ 1.29 µg/mL)
  MIC: 1.4 µM (≈ 1.29 µg/mL)
[11]
  IC50: 200 nM
  MFC: 1.4 µM (≈ 1.29 µg/mL)
  MIC: 1 µM (≈ 0.924 µg/mL)
[12]
  IC50: 200 nM
  MFC: 1.4 µM (≈ 1.29 µg/mL)
  MIC: 1 µM (≈ 0.924 µg/mL)
[13]
  Activity: inactive
[14]
  IC50: 600 nM
  MFC: 2.7 µM (≈ 2.5 µg/mL)
  MIC: 2.7 µM (≈ 2.5 µg/mL)
[15]
  Activity: inactive
[16]
  MFC: 1.4 µM (≈ 1.29 µg/mL)
  MIC: 1 µM (≈ 0.924 µg/mL)
[17]
  MFC: 1.4 µM (≈ 1.29 µg/mL)
  MIC: 1 µM (≈ 0.924 µg/mL)
[18]
  MFC: 1.4 µM (≈ 1.29 µg/mL)
  MIC: 1 µM (≈ 0.924 µg/mL)
[19]
  IC50: 200 nM
  MFC: 1.4 µM (≈ 1.29 µg/mL)
  MIC: 1 µM (≈ 0.924 µg/mL)
[20]
  IC50: 900 nM
  MIC: 2 µM (≈ 1.85 µg/mL)
[21]
  IC50: 1500 nM
  MIC: 2.7 µM (≈ 2.5 µg/mL)
[22]
  IC50: 900 nM
  MFC: 2.7 µM (≈ 2.5 µg/mL)
  MIC: 1.4 µM (≈ 1.29 µg/mL)
[23]
  IC50: 1200 nM
  MFC: 10.8 µM (≈ 9.98 µg/mL)
  MIC: 2 µM (≈ 1.85 µg/mL)
